This data set is described as follows: Toxicity liver stage against HepG2, at 10uM. It is filed as cell-based. The following applies: human, HepG2-A16-CD81EGFP cells; read-out: INHIBITION
More on the design: test concentration 10 uM, cell line HepG2-A16-CD81EGFP. The method, boiled down: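 Uninfected HepG2-A16-CD81EGFP cells, 3 × 10^3 per well, 1536-well, plated on prespotted compound at 10 μM final, parasite-free screening media added to match infected plates; puromycin 10 μM positive, DMSO 0.5% negative; run in parallel with 48 h PbLuc assay at 37 °C, 5% CO2; viability by CellTiter-Glo luminescence, normalized to controls.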
Regarding `Cc1noc([C@@H]2C[C@H](NC(=O)C3CCCCC3)CN2C)n1`, the cytotoxicity at 10 µM is -4.89%.

For the compound `COc1nn(C)cc1C(=O)N1CCC(C)CC1`, the cytotoxicity at 10 µM stood at 5.97%.

Turning to `CC(=O)c1cccc(NC(=O)Cn2cnc(-c3cccs3)cc2=O)c1`, the cytotoxicity at 10 µM was -4.44%.

Take `O=C(NC1CCN(c2ccc(-c3ccccc3F)nn2)C1)c1cc[nH]n1` (configuration not stated): the cytotoxicity at 10 µM turned out to be 3.17%.

As to `Cc1cc(CNC(=O)c2cnoc2C)c(C)o1`, the cytotoxicity at 10 µM is -6.32%.

Take `O=C(c1cnccn1)N1CCC2(CC1)C(=O)NCC2c1ccccc1` (configuration not stated): the cytotoxicity at 10 µM was -3.68%.

Take `CN(C)CCN1Cc2ncn(C)c2C(COCC(=O)N(C)C)C1` (configuration not stated): the cytotoxicity at 10 µM turned out to be 7.83%.

With `CS(=O)(=O)NC[C@]12COC[C@H]1CN(C(=O)c1ccncn1)C2`, the cytotoxicity at 10 µM was 9.2%.

For the compound `Cc1cc(-n2nnc(C(=O)O)c2-c2ccncc2)ccc1F`, the cytotoxicity at 10 µM amounted to 6.31%.

Consider `COC(=O)CC(c1ccc(OC)c(OC)c1OC)c1c(O)n[nH]c1C` (configuration not stated), for which the cytotoxicity at 10 µM stood at 4.02%.

Take `CS(=O)(=O)Nc1ccn(Cc2ccc(Br)cc2)n1`: the cytotoxicity at 10 µM was 10.9%.

Take `O=C(CCn1ncc2c(Cl)cccc21)NCCCO`: the cytotoxicity at 10 µM turned out to be 7.63%.

As for `CCn1nc(C)c2nnn(CC(=O)Nc3ccccc3)c(=O)c21`, the cytotoxicity at 10 µM stood at 9.02%.

In the case of `Cc1c(C2=NS(=O)(=O)N(C)C(C(=O)Nc3ccc(Br)cc3)=C2)cnn1C`, the cytotoxicity at 10 µM is 11.7%.

As for `CCc1cc(C(=O)N2CCC(c3cc4ncccc4cn3)CC2)no1`, the cytotoxicity at 10 µM is -14.4%.

As to `Cc1ccc(-c2nc(CCNCc3ccncc3)co2)cc1`, the cytotoxicity at 10 µM is -4.96%.

Take `CN(Cc1ccccc1)C(=O)c1cc2c(c(S(N)(=O)=O)c1)CCC2`: the cytotoxicity at 10 µM was -41.5%.

In the case of `CC(C)c1cc(N2CCC(NS(C)(=O)=O)C2)nc(C(C)C)n1` (configuration not stated), the cytotoxicity at 10 µM came out at 4.34%.

Consider `CC(=O)NCC(=O)Nc1cc(C)n(-c2ccc(Cl)cc2Cl)n1`, for which the cytotoxicity at 10 µM was -140%.

`Cc1ccc(CN(C)C(=O)CCn2c(=O)n(C)c3ccccc32)o1`: the cytotoxicity at 10 µM was found to be 4%.

In the case of `COc1ccc(C(C)NCCC(N)=O)cc1F` (configuration not stated), the cytotoxicity at 10 µM was -7.77%.

As to `O=C(NCc1nnc2n1CCC2)c1ccc(Br)s1`, the cytotoxicity at 10 µM was 2.74%.

On to `COCCCNc1cc(C(=O)N2CCOCC2)ccc1C`, for which the cytotoxicity at 10 µM came to 7.1%.

Consider `COCCOc1ccc(CNC2CCc3ncnn3C2)cc1OC` (configuration not stated), for which the cytotoxicity at 10 µM is -7.2%.

In the case of `CNS(=O)(=O)c1ccc(CNC(=O)C2CN(C)CCO2)cc1` (configuration not stated), the cytotoxicity at 10 µM is -14.1%.

Consider `CCCN1CCC(NC(=O)c2ccnc(SCC)c2)CC1`, for which the cytotoxicity at 10 µM is -4.14%.

On to `O=C(NCCc1nnc2n1CCC2)N(Cc1ccco1)C1CCCC1`, for which the cytotoxicity at 10 µM amounted to 5.04%.

Turning to `Cc1ccc(C(=O)N2CCOC(c3nc(C(C)(C)C)n[nH]3)C2)c(=O)[nH]1` (configuration not stated), the cytotoxicity at 10 µM turned out to be 1.31%.

For the compound `CCS(=O)(=O)CCCOc1nc(-c2ccccc2Cl)no1`, the cytotoxicity at 10 µM was -6.14%.

On to `O=C(NS(=O)(=O)c1ccc(Cl)cc1F)c1cccc2c1OCCO2`, for which the cytotoxicity at 10 µM is -5.33%.

As to `CCCNC(=O)CCNC(=O)c1sc2ccc(F)cc2c1C`, the cytotoxicity at 10 µM amounted to 3.33%.

As for `CCC(CC)C(=O)NCc1cn2cc(Br)ccc2n1`, the cytotoxicity at 10 µM came out at 5.17%.

Consider `CC(C)(C)OC(=O)N1CCC[C@H](NCc2cc[nH]c2)C1`, for which the cytotoxicity at 10 µM was 1.05%.

Consider `CC1(C)CN(C(=O)Nc2ccc(Cn3cccn3)cc2)CCO1`, for which the cytotoxicity at 10 µM is 45.1%.

With `Cc1cc(NC(=O)Nc2ccc3c(ccn3CCN(C)C)c2)n(C)n1`, the cytotoxicity at 10 µM worked out at 3.38%.

On to `COC(=O)CCC(=O)NC1CCCc2cc(OC(F)F)ccc21` (configuration not stated), for which the cytotoxicity at 10 µM was -4.52%.

Take `CCC1CCCCCN1C(=O)c1cc(C#N)c(SC)[nH]c1=O` (configuration not stated): the cytotoxicity at 10 µM was 12%.

Consider `CC(SCC(=O)N(C)CC(=O)NC1CC1)c1cc(F)ccc1F` (configuration not stated), for which the cytotoxicity at 10 µM worked out at 8.13%.

With `Cc1nc(CN(CCS(C)(=O)=O)C(C)C)no1`, the cytotoxicity at 10 µM is 0.329%.

In the case of `CN(C)c1cccc(C2CCCN2CCCN2CCOC2=O)c1` (configuration not stated), the cytotoxicity at 10 µM is -10.2%.

With `CN(CCNC(=O)Nc1cnn(C)c1)Cc1ccc(F)cc1`, the cytotoxicity at 10 µM came out at 7.72%.

In the case of `CCN1CCNC(=O)C12CCN(C(=O)Cc1ccccn1)CC2`, the cytotoxicity at 10 µM is 4.71%.

Turning to `CN(C)Cc1nc(-n2cnc(C(=O)NCC3CC3)c2)n2ccccc12`, the cytotoxicity at 10 µM was found to be 1.55%.

As for `O=C(c1ccc[nH]1)N1CCCn2cnc(COCC3CC3)c2C1`, the cytotoxicity at 10 µM was -73.6%.

As for `Cc1nc(COC[C@H]2CCC[C@]23CN(C2CCOC2)CCO3)cs1` (some centres not stated), the cytotoxicity at 10 µM was -79.5%.

With `CN(Cc1ccccn1)c1nccc(N2CCN[C@H]3CS(=O)(=O)C[C@H]32)n1`, the cytotoxicity at 10 µM was 10.5%.

Turning to `CC(C)c1cc(NCC2(N(C)C)CCCC2)ncn1`, the cytotoxicity at 10 µM turned out to be 4.22%.

On to `COc1ccc(Oc2cccnc2)cc1CN1CCCC1`, for which the cytotoxicity at 10 µM is 2.67%.

Take `CCC[C@H]1CN(Cc2ccccc2C#N)C[C@@H]1NS(C)(=O)=O`: the cytotoxicity at 10 µM was -11%.

For the compound `COCCCN(Cc1cnc(C2CCCCC2)nc1)C1CCN(C)CC1`, the cytotoxicity at 10 µM was -4.43%.

For `NC(=O)Cn1ccnc1C1CCCN(Cc2nc3ccccc3s2)C1` (configuration not stated), the cytotoxicity at 10 µM is -17%.

As for `COCCc1noc(-c2cn(Cc3ccccc3C)nn2)n1`, the cytotoxicity at 10 µM amounted to 3.15%.

Take `O=S1(=O)CCC(n2nc(Cc3cccs3)nc2-c2cnccn2)C1` (configuration not stated): the cytotoxicity at 10 µM is -6.33%.

As for `COc1nc2c(cc1C(=O)NCCCc1nnc(N)s1)CCC2`, the cytotoxicity at 10 µM turned out to be 4.37%.

Take `Fc1ccccc1Cc1noc(CN2CCC(C3CCCCC3)C2)n1` (configuration not stated): the cytotoxicity at 10 µM is 0.372%.

For `CC(C)Oc1cc(N2CCN(Cc3ccsc3)C(CCO)C2)nc(N)n1` (configuration not stated), the cytotoxicity at 10 µM was -6.35%.

Consider `Cc1ccccc1SCC(=O)Nn1cnnc1`, for which the cytotoxicity at 10 µM was -43.1%.

Take `Cn1ccnc1SCCNc1ccnc(C(F)(F)F)n1`: the cytotoxicity at 10 µM is -50.4%.

For the compound `Cc1nccnc1N1CCC(Cc2ccccc2Cl)(C(=O)O)CC1`, the cytotoxicity at 10 µM was 12.6%.

Take `c1ccc(CN(Cc2cccc3cnccc23)CC2CCCO2)nc1` (configuration not stated): the cytotoxicity at 10 µM is -5.68%.

Turning to `Cc1cc(N2CCC(n3cc(CN4CCNCC4)nn3)CC2)ccn1`, the cytotoxicity at 10 µM was -1.83%.

`COc1cc(F)ccc1-c1cc(N)ccn1`: the cytotoxicity at 10 µM was -9.5%.

In the case of `COc1cccc(OC2CN(C(=O)c3ccnc(OC)c3)C2)c1`, the cytotoxicity at 10 µM was -6.52%.

On to `CC(C)n1ccnc1CN1CCOC(CC2CCCCC2)C1` (configuration not stated), for which the cytotoxicity at 10 µM was -138%.

Turning to `O=c1cc(N2CCNCC2)cnn1CCCn1cccn1`, the cytotoxicity at 10 µM is -48%.

In the case of `Cn1cc(-c2c(C#N)c(N)nc3c2CCc2[nH]ccc2-3)cc1C#N`, the cytotoxicity at 10 µM was -1.68%.

With `CCn1cc(CN2CCC(CCC(=O)Nc3ccccc3Cl)CC2)cn1`, the cytotoxicity at 10 µM is -0.99%.

Regarding `CCc1nc(N)nc(N2CCCC3(CCOCC3)C2)c1C`, the cytotoxicity at 10 µM was -123%.

On to `C1CCC(c2nnc3sc(C4CCCO4)nn23)C1` (configuration not stated), for which the cytotoxicity at 10 µM is 8.61%.

As for `CC(c1cccc(-c2cn(Cc3ccoc3)nn2)c1)N(C)C` (configuration not stated), the cytotoxicity at 10 µM was 1.35%.

For `CCc1cccc(OCCN(C)C(=O)c2ccccc2NCC(=O)O)c1`, the cytotoxicity at 10 µM is -2.69%.

Regarding `Cc1cccnc1C(=O)N1CCCC(c2[nH]ncc2S(C)(=O)=O)C1` (configuration not stated), the cytotoxicity at 10 µM was found to be 7.58%.

`O=C(NCc1ccccc1Cn1cncn1)C1CC1`: the cytotoxicity at 10 µM is -11.3%.

With `CCOc1ccccc1N1CCN(C(=O)NCc2cc[nH]n2)CC1`, the cytotoxicity at 10 µM was found to be 5.48%.

Consider `CC(C(=O)NCc1ccnc(N(C)C)c1)n1cccn1` (configuration not stated), for which the cytotoxicity at 10 µM is -13.8%.

With `CCc1ncc(C(=O)N2CCCC2Cn2cccn2)s1` (configuration not stated), the cytotoxicity at 10 µM is -9.67%.

In the case of `CC(C)c1ncncc1C(=O)N1CCN(Cc2cscn2)CC1`, the cytotoxicity at 10 µM was -5.75%.

As for `c1cnnc(N2CCCC2CNCc2cc[nH]n2)c1` (configuration not stated), the cytotoxicity at 10 µM was -0.807%.

On to `Cc1nc(-c2ccsc2)ccc1C(=O)NCCC(=O)N1CCCC1`, for which the cytotoxicity at 10 µM was -9.57%.

`Cc1nn(C)c(C)c1C1CCCN1CCCc1nc2ccccc2o1` (configuration not stated): the cytotoxicity at 10 µM was -4.3%.

For `O=C(NCCn1nc2ccccn2c1=O)c1cccc2[nH]ncc12`, the cytotoxicity at 10 µM was -0.472%.

For `CNCc1ccc([C@@H]2CN(C)C[C@H]2C(N)=O)cc1`, the cytotoxicity at 10 µM is 7.67%.

For the compound `CNC(=O)C(C)(C)N1CCC[C@H]1C(=O)NCCN(C)C`, the cytotoxicity at 10 µM turned out to be 2.2%.

Take `c1ccc(CC2CCN(Cc3ccnc(-c4cccnc4)n3)CC2)cc1`: the cytotoxicity at 10 µM came out at 6.36%.

For `Cc1noc(C)c1CN1CCCC2(CCN(CC3CCCC3)C2)C1` (configuration not stated), the cytotoxicity at 10 µM is -4.1%.

Consider `CC(C)N1CCC2(CC1)C(=O)N(CCN(C)C)c1ccccc12`, for which the cytotoxicity at 10 µM was -121%.

For `COc1ccc(CN2C[C@H]3CN(c4ccsc4)C(=O)[C@H]3C2)cc1`, the cytotoxicity at 10 µM stood at 22.8%.

On to `CNCC(=O)N1CCCC(c2nccnc2Oc2cccc(F)c2)C1` (configuration not stated), for which the cytotoxicity at 10 µM was found to be 6.87%.

For the compound `c1cn2c(n1)CN(Cc1ccsc1)CC(Cn1cncn1)C2` (configuration not stated), the cytotoxicity at 10 µM was -74.8%.

Take `COc1ncccc1CN1C[C@H]2CCN(C(C)C)C[C@H]2C1`: the cytotoxicity at 10 µM was determined as 2%.

`O=C(NC1CC2(CCN(CCO)CC2)c2ccccc21)c1ccno1` (configuration not stated): the cytotoxicity at 10 µM is -12.2%.

Regarding `Cn1ccnc1C(=O)N[C@@H]1CN(Cc2ccc(F)cc2)[C@@H]2CCCO[C@@H]21`, the cytotoxicity at 10 µM is -111%.

Take `c1ccc(CN2CCOCC3(CCN(C4CCOCC4)C3)C2)cc1` (configuration not stated): the cytotoxicity at 10 µM worked out at 3.01%.

With `CCS(=O)(=O)N1CC[C@@H]2[C@H](CC1)N(Cc1cccc(C)n1)CCS2(=O)=O`, the cytotoxicity at 10 µM is -3.98%.

On to `CCCn1ncc(-c2ccnc(N[C@@H]3C[C@H]4CC[C@@H]3C4)n2)c1C`, for which the cytotoxicity at 10 µM was 0.541%.

Turning to `CCCS(=O)(=O)N1C[C@@H]2C[C@H](C(=O)N(C)C)[C@H](C1)O2`, the cytotoxicity at 10 µM is -74%.

Turning to `CN1CCN(C=C2N=C(c3cc(-c4ccccc4F)n[nH]3)ON2)CC1`, the cytotoxicity at 10 µM was -4.92%.

For the origin of these results see ChEMBL document CHEMBL4513216, “Probing the Open Global Health Chemical Diversity Library for Multistage-Active Starting Points for Next-Generation Antimalarials” (ACS Infect Dis, 2020).
